In paper PMC5614578 (Biochemistry and Biophysics Reports, 2017):
Entries after “also recorded” stand apart in the source; their conditions may differ. Where two headings read alike, the source gives them in different places.

Tests used:
[1] = biological target: T1, System xC^- cystine/glutamate antiporter (SXC) (Rattus norvegicus, UniProt A0A8I6AB70); assay: LPS-induced glutamate release from primary microglia; type: cell-based; details: for Inhibition of LPS-induced glutamate release (result in words): LPS-treated rat primary microglia
In short: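 Rat primary microglia were taken from 14–21-day mixed glial cultures of 1–2-day pup brains by shaking at 200 rpm for 2 h at 37 °C. Cells were plated at 50,000/well on poly-D-Lys and switched after 24 h to serum-free, phenol red-free DMEM with 2 mM glutamine and 0.2 mM cystine. Test compound (8 concentrations, 10 pM–100 μM, 0.1% DMSO final, duplicate or triplicate) was added 15 min before 1 μg/ml LPS for 24 h. Extracellular glutamate was read by enzyme-coupled Amplex UltraRed fluorescence against a glutamate standard curve, with cell-free counter-screens.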

[2] = biological target: T1, System xC^- cystine/glutamate antiporter (SXC); assay: [14C]-cystine uptake by LPS-activated primary microglia; type: cell-based
In short: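 Microglia were exposed for 24 h to HBSS or LPS (in HBSS) in DMEM with 0.2 mM cystine. An aliquot of that medium was checked for glutamate release to confirm activation. Medium was then replaced and uptake was measured over 15 min in EBSS with [¹⁴C]-cystine tracer (45 μCi/μmol, 10 μM), with LPS ± test compound. Specific uptake was obtained by subtracting a background control. Values average at least four determinations.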

[3] = biological target: T1, System xC^- cystine/glutamate antiporter (SXC); details: 1 mM; used for background control; stated as known, no reference given; cited from earlier work
ferroptosis = details: read-out: EC50 for induction of ferroptosis; cited from earlier work
rat primary microglia = type: cell-based; details: 24 h treatment; Pam3CSK4 10 µg/ml, poly I:C 50 µg/ml, Tat 1 µM, LPS 1 µg/ml
In short: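 Primary microglia were isolated from neonatal rat mixed glial cultures by shaking and kept in serum-free, phenol red-free DMEM with 2 mM glutamine and 0.2 mM cystine. Cells were stimulated for 24 h with the activator. Extracellular glutamate was quantified by enzyme-coupled Amplex UltraRed fluorescence against a standard curve, linear over 0.5–64 μM glutamate.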

T1 sequence (A0A8I6AB70 1-502): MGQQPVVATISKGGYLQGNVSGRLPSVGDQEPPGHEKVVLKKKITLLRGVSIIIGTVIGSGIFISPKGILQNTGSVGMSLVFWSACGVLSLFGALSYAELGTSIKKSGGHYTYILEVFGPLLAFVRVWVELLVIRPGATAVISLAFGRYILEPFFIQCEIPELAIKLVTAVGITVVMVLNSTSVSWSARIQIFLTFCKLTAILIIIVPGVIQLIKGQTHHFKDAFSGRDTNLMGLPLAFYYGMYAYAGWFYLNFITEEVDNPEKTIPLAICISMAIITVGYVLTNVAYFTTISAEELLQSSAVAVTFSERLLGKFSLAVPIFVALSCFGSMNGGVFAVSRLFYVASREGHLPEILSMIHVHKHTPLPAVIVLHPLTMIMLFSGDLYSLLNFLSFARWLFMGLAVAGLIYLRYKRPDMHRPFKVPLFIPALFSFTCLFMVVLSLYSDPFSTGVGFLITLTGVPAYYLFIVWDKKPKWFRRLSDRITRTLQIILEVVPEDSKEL
T1 sequence (Q794F9 whole entry partner): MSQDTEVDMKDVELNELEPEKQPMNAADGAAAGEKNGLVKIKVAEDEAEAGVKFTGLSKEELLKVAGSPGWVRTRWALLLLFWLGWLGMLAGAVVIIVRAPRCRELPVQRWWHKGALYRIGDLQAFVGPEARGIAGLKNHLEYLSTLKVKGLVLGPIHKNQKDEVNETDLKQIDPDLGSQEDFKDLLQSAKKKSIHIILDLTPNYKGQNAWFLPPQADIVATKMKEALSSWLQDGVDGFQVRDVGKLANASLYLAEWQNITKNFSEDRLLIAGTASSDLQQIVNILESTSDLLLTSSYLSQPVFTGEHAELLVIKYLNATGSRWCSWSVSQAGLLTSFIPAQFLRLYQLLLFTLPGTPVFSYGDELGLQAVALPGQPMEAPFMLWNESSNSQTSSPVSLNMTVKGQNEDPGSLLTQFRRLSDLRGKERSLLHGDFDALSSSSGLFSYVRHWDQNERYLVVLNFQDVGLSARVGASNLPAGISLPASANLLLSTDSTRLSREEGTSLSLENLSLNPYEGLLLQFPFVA

Row | Molecule | Inhibition of LPS-induced glutamate release (result in words) [1] | Inhibition of cystine uptake (result in words) [2] | also measured
1 | N[C@@H](C(=O)O)c1ccc(C(=O)O)cc1 [R-4CPG] | failed to inhibit | failed to inhibit | Inhibition of LPS-induced glutamate release (result in words) ([1]; listed as (R)-4-CPG): did not inhibit; Inhibition of cystine uptake (result in words) ([2]; listed as (R)-4-CPG): did not inhibit
2 | N[C@H](C(=O)O)c1ccc(C(=O)O)cc1 [S-4CPG, (S)-4-carboxyphenyl glycine] | blocked | blocked | 
3 | CCOc1ccccc1-n1c(C(C)N2CCN(C(=O)COc3ccccc3)CC2)nc2ccccc2c1=O (stereo not shown) [35MEW13] | abolished inhibitory activity |  | 
4 | O=C(O)c1cc(/N=N/c2ccc(S(=O)(=O)Nc3ccccn3)cc2)ccc1O [sulfasalazine] | blocked | blocked | Inhibition of SXC activity (result in words) [3]: completely inhibit
5 | CCOc1ccccc1-n1c(C(C)N2CCN(C(=O)COc3ccc(Cl)cc3)CC2)nc2ccccc2c1=O (stereo not shown) [erastin] | blocked | blocked | EC50 [1]: 130 ± 40 nM; EC50 (ferroptosis): 1200 nM
6 | CC(C)Oc1ccccc1-n1c(CN2CCN(C(=O)COc3ccc(Cl)cc3)CC2)nc2ccccc2c1=O [13MEW76] | did not affect inhibitory activity |  | 
7 | CCOc1ccccc1-n1c(C(C)N2CCN(C(C)=O)CC2)nc2ccccc2c1=O (stereo not shown) [Erastin A8] | abolished inhibitory activity; also recorded: inactive | inactive | 
8 | polyinosinic: polycytidylic acid [poly I:C] |  |  | Induction of glutamate release (result in words) (rat primary microglia): Significant glutamate release
9 | HIV-1 Tat1–86 protein: HIV-1 Tat1–86 protein obtained from Diatheva, microglia activator (protein, UniProt P04608 1-86, looked up) Protein Tat: MEPVDPRLEPWKHPGSQPKTACTNCYCKKCCFHCQVCFITKALGISYGRKKRRQRRRAHQNSQTHQASLSKQPTSQPRGDPTGPKE |  |  | Induction of glutamate release (result in words) (rat primary microglia): Significant glutamate release
